{"source": "paper PMC8753982", "about": "(ACS chemical neuroscience, 2019)", "key": {"[1]": {"target": "T1, endogenous mGlu5 in striatal neurons (Rattus norvegicus, UniProt P31424)", "T1 sequence (P31424 21-1203)": "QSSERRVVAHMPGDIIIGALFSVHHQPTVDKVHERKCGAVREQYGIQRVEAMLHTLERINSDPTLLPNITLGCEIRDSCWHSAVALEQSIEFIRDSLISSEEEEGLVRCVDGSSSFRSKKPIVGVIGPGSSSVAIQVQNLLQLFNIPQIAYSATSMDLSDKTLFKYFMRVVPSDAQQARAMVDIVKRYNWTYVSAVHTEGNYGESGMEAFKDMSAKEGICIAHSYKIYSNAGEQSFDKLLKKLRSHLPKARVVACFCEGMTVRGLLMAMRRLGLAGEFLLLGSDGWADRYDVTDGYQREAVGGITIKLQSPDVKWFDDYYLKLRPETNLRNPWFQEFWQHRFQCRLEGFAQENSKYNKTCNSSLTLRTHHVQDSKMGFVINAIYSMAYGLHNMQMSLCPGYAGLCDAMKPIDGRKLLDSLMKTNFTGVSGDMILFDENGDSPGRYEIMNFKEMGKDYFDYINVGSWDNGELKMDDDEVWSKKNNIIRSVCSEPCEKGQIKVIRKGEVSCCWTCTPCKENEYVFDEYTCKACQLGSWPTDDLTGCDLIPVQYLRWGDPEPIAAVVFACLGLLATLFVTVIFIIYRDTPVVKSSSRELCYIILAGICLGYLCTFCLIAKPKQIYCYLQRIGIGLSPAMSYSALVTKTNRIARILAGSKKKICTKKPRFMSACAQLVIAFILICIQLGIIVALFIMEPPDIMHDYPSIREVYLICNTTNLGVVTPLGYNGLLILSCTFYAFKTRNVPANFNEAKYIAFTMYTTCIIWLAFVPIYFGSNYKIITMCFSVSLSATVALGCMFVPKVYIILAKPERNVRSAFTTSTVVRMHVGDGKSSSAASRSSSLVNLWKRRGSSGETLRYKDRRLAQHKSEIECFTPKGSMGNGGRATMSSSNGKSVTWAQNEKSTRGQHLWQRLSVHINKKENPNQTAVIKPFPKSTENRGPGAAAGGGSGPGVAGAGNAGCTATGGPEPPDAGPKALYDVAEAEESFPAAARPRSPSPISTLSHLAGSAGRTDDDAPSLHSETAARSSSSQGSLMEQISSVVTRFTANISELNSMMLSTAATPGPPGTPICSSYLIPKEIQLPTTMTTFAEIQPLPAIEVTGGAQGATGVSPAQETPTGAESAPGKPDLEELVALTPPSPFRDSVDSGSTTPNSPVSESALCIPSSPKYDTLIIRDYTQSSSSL", "assay": "Single cell Ca2+ imaging", "assay_type": "cell-based", "settings": "for effect on Quis-mediated Ca2+ responses (intracellular mGlu5): compound at 1, 5, 10 μM; for effect on single cell intracellular responses at 10-fold IC50: at 10-fold their IC50 values (refs 20, 25)", "outline": "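Primary striatal cultures from 1-day-old neonatal rat pups, on gridded glass dishes, loaded with 5 μM Oregon Green 488 BAPTA-AM. Cultures were preincubated with 20 μM CPCCOEt (mGlu1 antagonist) plus 25 μM AMPA receptor antagonist, then imaged by confocal microscopy during agonist (Quis 10 μM) and NAM (1, 5, 10 μM) exposure. Signals were taken as fractional fluorescence change over basal and normalized to Quis response (% Quis).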"}, "[2]": {"target": "mGlu5 (mGlu5/HEK stable cell line) (Rattus norvegicus, UniProt P31424)", "sequence (P31424 21-1203)": "as above", "assay": "Fluorescence-based Ca2+ flux assay with a microplate reader", "assay_type": "cell-based", "settings": "for LLE: LLE = pIC50 − log P (consensus log Po/w Table 1, IC50 Table 3)"}, "[3]": {"target": "T1, endogenous mGlu5 in striatal neurons", "assay": "Fluorescence-based Ca2+ flux assay with a microplate reader", "assay_type": "cell-based"}, "[4]": {"target": "T2, endogenous mGlu5 in hippocampal neurons (Rattus norvegicus, UniProt P31424)", "T2 sequence (P31424 21-1203)": "as above", "assay": "Fluorescence-based Ca2+ flux assay with a microplate reader", "assay_type": "cell-based"}, "[5]": {"target": "endogenous mGlu5 in cortical neurons (Rattus norvegicus, UniProt P31424)", "sequence (P31424 21-1203)": "as above", "assay": "Fluorescence-based Ca2+ flux assay with a microplate reader", "assay_type": "cell-based"}, "mGlu5 (mGlu5/HEK cells)": {"tested_on": "mGlu5 (mGlu5/HEK cells)", "assay": "Single cell Ca2+ imaging", "assay_type": "cell-based", "settings": "for effect on DHPG-induced oscillatory Ca2+ response: DHPG 100 μM, NAM applied after agonist at 1, 5, 10 μM; for effect of NAM pretreatment on DHPG or Quis-mediated Ca2+ responses: DHPG 100 μM or Quis 10 μM"}, "mGlu5": {"tested_on": "mGlu5", "settings": "read-out: published IC50; cited from earlier work"}, "[6]": {"tested_on": "mGlu5 (mGlu5/HEK stable cell line)", "sequence (P31424 21-1203)": "as above", "assay": "Fluorescence-based Ca2+ flux assay with a microplate reader", "assay_type": "cell-based", "settings": "LLE = pIC50 − log P (consensus log Po/w Table 1, IC50 Table 3)"}, "[7]": {"target": "T2, endogenous mGlu5 in hippocampal neurons", "assay": "Single cell Ca2+ imaging", "assay_type": "cell-based", "settings": "pretreatment 1 μM, Quis 10 μM"}}, "note": "“Also recorded” adds a separate entry of the source.", "data": [{"smiles": "NC(CC1c2ccccc2Sc2ccccc21)(C(=O)O)C1CC(C(=O)O)C1", "note": "(mixture of isomers) [LY393053, 2-Amino-2-(3-cis/trans-carboxycyclobutyl)-3-(9H-thioxanthen-9-yl) propionic acid]", "values": [{"measurement": "effect on Quis-mediated Ca2+ responses (intracellular mGlu5)", "setting": "[1]; striatal neurons, Quis 10 μM", "value": "neither 5MPEP,[34] a neutral allosteric modulator, nor LY393053 affected Quis-induced Ca^2+ rises"}]}, {"smiles": "Cc1cccnc1C#Cc1ccccc1", "note": "[5MPEP, 5-methyl-6-(phenylethynyl)-pyridine]", "values": [{"measurement": "effect on Quis-mediated Ca2+ responses (intracellular mGlu5)", "setting": "[1]; striatal neurons, Quis 10 μM", "value": "neither 5MPEP,[34] a neutral allosteric modulator, nor LY393053 affected Quis-induced Ca^2+ rises"}]}, {"smiles": "COC(=O)N1CC[C@@H]2[C@H]1CCC[C@@]2(O)C#Cc1cccc(C)c1", "note": "[AFQ056, methyl (3aR,4S,7aR)-4-hydroxy-4-[(3-methylphenyl)ethynyl]octahydro-1H-indole-1-carboxylate]", "values": [{"measurement": "LLE", "setting": "[2]", "value": 4.57}, {"measurement": "IC50", "setting": "[3]", "value": "9440 ± 3780", "unit": "nM"}, {"measurement": "fold shift of IC50 between mGlu5/HEK cells and striatal cultures", "setting": "[3]", "value": 250, "unit": "fold"}, {"measurement": "IC50", "setting": "[4]", "value": "257 ± 27.4", "unit": "nM"}, {"measurement": "IC50", "setting": "[5]", "value": "270 ± 73", "unit": "nM"}, {"measurement": "effect on DHPG-induced oscillatory Ca2+ response", "setting": "mGlu5 (mGlu5/HEK cells)", "value": "inhibited; also recorded: blocked"}, {"measurement": "effect on Quis-induced Ca2+ response", "setting": "mGlu5 (mGlu5/HEK cells); Quis 10 μM, NAM at 1, 5, 10 μM", "value": "inhibited; also recorded: blocked"}, {"measurement": "effect of NAM pretreatment on DHPG or Quis-mediated Ca2+ responses", "setting": "mGlu5 (mGlu5/HEK cells)", "value": "completely blocked"}, {"measurement": "effect on Quis-mediated Ca2+ responses (intracellular mGlu5)", "setting": "[1]; striatal neurons, Quis 10 μM", "value": "neither 1, 5, nor 10 μM AFQ056 blocked Quis-mediated Ca^2+ responses; also recorded: did not completely block; also recorded: fails to block"}, {"measurement": "effect on DHPG-induced Ca2+ response", "setting": "[1]; striatal neurons, pre- or post-treatment, cell-surface only agonist DHPG", "value": "blocked"}, {"measurement": "IC50", "setting": "mGlu5", "value": 30, "unit": "nM"}]}, {"smiles": "C[C@@H](Oc1nnc(-c2ccncc2)n1C)c1cc(-c2cccc(Cl)c2)on1", "note": "[AZD2066, 4-[5-[(1R)-1-[5-(3-chlorophenyl)-3-isoxazolyl]ethoxy]-4-methyl-4H-1,2,4-triazol-3-yl]pyridine]", "values": [{"measurement": "LLE", "setting": "[6]", "value": 4.29}, {"measurement": "IC50", "setting": "[3]", "value": "3560 ± 520", "unit": "nM"}, {"measurement": "IC50", "setting": "[4]", "value": "96.2 ± 17.8", "unit": "nM"}, {"measurement": "IC50", "setting": "[5]", "value": "380 ± 78", "unit": "nM"}, {"measurement": "effect on DHPG-induced oscillatory Ca2+ response", "setting": "mGlu5 (mGlu5/HEK cells)", "value": "blocked"}, {"measurement": "effect of NAM pretreatment on DHPG or Quis-mediated Ca2+ responses", "setting": "mGlu5 (mGlu5/HEK cells)", "value": "completely blocked"}, {"measurement": "effect on single cell intracellular responses at 10-fold IC50", "setting": "[1]", "value": "did not block"}, {"measurement": "effect on Quis-mediated Ca2+ responses (intracellular mGlu5)", "setting": "[1]; striatal neurons, Quis 10 μM", "value": "less effective"}]}, {"smiles": "N[C@H](C(=O)O)c1cc(O)cc(O)c1", "note": "[DHPG, (S)-3,5-dihydroxyphenylglycine]", "values": [{"measurement": "maximum DHPG-induced Ca2+ increase, % of the Quis-induced response", "setting": "[3]; plate reader, cell type not given", "value": "15–20%"}]}, {"smiles": "CN1CC(=O)N=C1NC(=O)Nc1cccc(Cl)c1", "note": "[Fenobam, N-(3-chlorophenyl)-N′-(4,5-dihydro-1-methyl-4-oxo-1H-imidazol-2-yl)urea]", "values": [{"measurement": "LLE", "setting": "[2]", "value": 5.50}, {"measurement": "IC50", "setting": "[3]", "value": "2930 ± 480", "unit": "nM"}, {"measurement": "fold shift of IC50 between mGlu5/HEK cells and striatal cultures", "setting": "[3]", "value": 16, "unit": "fold"}, {"measurement": "IC50", "setting": "[4]", "value": "442 ± 150", "unit": "nM"}, {"measurement": "IC50", "setting": "[5]", "value": "807 ± 53.5", "unit": "nM"}, {"measurement": "LLE", "setting": "[5]; cortical, LLE = pIC50 − log P (consensus log Po/w Table 1, IC50 Table 3)", "value": 2.94}, {"measurement": "effect on DHPG-induced oscillatory Ca2+ response", "setting": "mGlu5 (mGlu5/HEK cells)", "value": "blocked"}, {"measurement": "effect on Quis-induced Ca2+ response at 1 μM NAM", "setting": "mGlu5 (mGlu5/HEK cells); pretreatment 1 μM, Quis 10 μM", "value": "less effective"}, {"measurement": "effect of NAM pretreatment on DHPG or Quis-mediated Ca2+ responses", "setting": "mGlu5 (mGlu5/HEK cells)", "value": "completely blocked"}, {"measurement": "effect on Quis-induced Ca2+ response at 1 μM NAM", "setting": "[7]", "value": "less effective"}, {"measurement": "effect on single cell intracellular responses at 10-fold IC50", "setting": "[1]", "value": "did not block"}, {"measurement": "effect on Quis-mediated Ca2+ responses (intracellular mGlu5)", "setting": "[1]; striatal neurons, Quis 10 μM", "value": "less effective"}, {"measurement": "effect on Quis-induced Ca2+ response at 1 μM NAM", "setting": "[1]; striatal, pretreatment 1 μM, Quis 10 μM", "value": "less effective"}]}, {"smiles": "Cc1cccc(C#Cc2ccccc2)n1", "note": "[MPEP, 2-methyl-6-(phenylethynyl)pyridine]", "values": [{"measurement": "effect on DHPG-induced oscillatory Ca2+ response", "setting": "mGlu5 (mGlu5/HEK cells)", "value": "blocked"}, {"measurement": "effect of NAM pretreatment on DHPG or Quis-mediated Ca2+ responses", "setting": "mGlu5 (mGlu5/HEK cells)", "value": "completely blocked"}]}, {"smiles": "N[C@@H](Cn1oc(=O)[nH]c1=O)C(=O)O", "note": "[Quis, Quisqualate]", "values": [{"measurement": "Quis EC80", "setting": "[2]", "value": "125 ± 32.3", "unit": "nM"}, {"measurement": "EC50", "setting": "[3]", "value": "1310 ± 360", "unit": "nM"}, {"measurement": "fold difference in EC50 between the cortical and hippocampal neurons and the striatum, respectively", "setting": "[3]; Quis", "value": "8–10 fold"}, {"measurement": "fold difference in the EC50 for Quis in HEK cells versus striatal neurons", "setting": "[3]; mGlu5/HEK versus endogenous mGlu5-expressing striatal neurons", "value": 42, "unit": "fold"}, {"measurement": "Quis EC80", "setting": "[3]; striatal", "value": "5250 ± 1430", "unit": "nM"}, {"measurement": "difference in EC50 between cell surface and intracellular mGlu5", "setting": "[3]; striatum, Quis with versus without LY393053 20 μM", "value": "no difference in EC50"}, {"measurement": "EC50", "setting": "[4]", "value": "122 ± 12.1", "unit": "nM"}, {"measurement": "Quis EC80", "setting": "[4]; hippocampal", "value": "515 ± 51.4", "unit": "nM"}, {"measurement": "fold difference in potency, Quis with versus without LY393053", "setting": "[4]; hippocampus, LY393053 20 μM", "value": "~1.8", "unit": "fold"}, {"measurement": "EC50", "setting": "[5]", "value": "168 ± 55.8", "unit": "nM"}, {"measurement": "fold difference in potency, Quis with versus without LY393053", "setting": "[5]; cortex, LY393053 20 μM", "value": "~1.8", "unit": "fold"}, {"measurement": "Quis EC80", "setting": "[5]; cortical", "value": "670 ± 223", "unit": "nM"}]}, {"smiles": "Cc1nc(C#Cc2ccnc(Cl)c2)c(C)n1-c1ccc(F)cc1", "note": "[RG7090, 2-chloro-4-((1-(4-fluorophenyl)-2,5-dimethyl-1H-imidazol-4-yl)ethynyl)pyridine]", "values": [{"measurement": "LLE", "setting": "[6]", "value": 4.59}, {"measurement": "IC50", "setting": "[3]", "value": "62 ± 17.5", "unit": "nM"}, {"measurement": "IC50", "setting": "[4]", "value": "8.97 ± 3.4", "unit": "nM"}, {"measurement": "IC50", "setting": "[5]", "value": "80.2 ± 16.8", "unit": "nM"}, {"measurement": "fold difference of potency in cortical neurons versus HEK cells", "setting": "[5]", "value": 45, "unit": "fold"}, {"measurement": "effect on DHPG-induced oscillatory Ca2+ response", "setting": "mGlu5 (mGlu5/HEK cells)", "value": "blocked"}, {"measurement": "effect of NAM pretreatment on DHPG or Quis-mediated Ca2+ responses", "setting": "mGlu5 (mGlu5/HEK cells)", "value": "completely blocked"}, {"measurement": "effect on Quis-mediated Ca2+ responses (intracellular mGlu5)", "setting": "[1]; striatal neurons, Quis 10 μM", "value": "most effective; also recorded: very effective"}]}]}
